Among the data in ChEMBL document CHEMBL1138522, “A novel small-molecule inhibitor of the avian influenza H5N1 virus determined through computational screening against the neuraminidase” (J Med Chem, 2009) are Activity values, retold here.

Data set [1] deals with Influenza A virus. As to the kind of experiment: Antiviral activity against influenza A virus H1N1 A/HK/54/98 in MDCK cells assessed as inhibition of viral replication after 48 hrs by hemagglutinination assay. It is filed as functional, organism-based. Put shortly: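 H1N1 A/HK/54/98 infected MDCK cells at moi 2 for 30 min, then washed once with PBS. Cells were refed with serum-free medium containing TPCK-trypsin plus compound. Supernatant was collected 48 h post-infection and viral titre was read by hemagglutination assay.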

The test system of data set [2] is Influenza A virus. As to the kind of experiment: Antiviral activity against Influenza A virus (A/Viet Nam/1203/2004(H5N1)) in MDCK cells assessed as inhibition of viral replication after 48 hrs by hemagglutinination assay. It is filed as functional, organism-based.
Data set [3] can be described thus: Cytotoxicity against primary human blood macrophages after 48 hrs by MTT assay. It is filed as cell-based. Conditions: macrophage. Put shortly:
(§1)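 Primary human blood macrophages or MDCK cells were incubated 48 h with DMSO-dissolved compound; viability by MTT assay. DMSO-treated cells served as solvent controls.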

The subject of a further data set is MDCK. Put plainly: Cytotoxicity against MDCK cells after 48 hrs by MTT assay. The class given is cell-based, Canis lupus familiaris. Particulars: dog. A digest of the protocol:
as §1
(Tetrazolium assays rely on reduction of a dye to a coloured formazan, in cell work by metabolically active cells.)

Data set [4] relates to Influenza A virus. Put plainly: Antiviral activity against influenza A virus H1N1 A/HK/54/98 in MDCK cells assessed as inhibition of viral replication at 100 uM after 18 hrs by transmission electron microscopy. The class given is functional, organism-based. Put shortly: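 MDCK cells were infected with H1N1 at moi 2, then treated with compound at 100 µM, with DMSO controls. At 18 h post-infection, cells were fixed in 2.5% glutaraldehyde in 0.1 M cacodylate (pH 7.4), post-fixed in 1% osmium tetroxide, and embedded in epoxy. 100 nm sections were examined by TEM for surface virions.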

In data set [5] the test system is Influenza A virus. As to the kind of experiment: Antiviral activity against Influenza A virus (A/Viet Nam/1203/2004(H5N1)) in MDCK cells assessed as inhibition of viral replication at 100 uM after 18 hrs by transmission electron microscopy. It is filed as functional, organism-based.
Another data set deals with Mus musculus. As to the kind of experiment: Toxicity in mouse assessed as survival up to 400 mg/kg. It is filed as organism-based. Further details: dose 400 mg/kg. Conditions: in vivo.
The test system of data set [6] is Influenza A virus. Put plainly: Antiviral activity against influenza A virus H1N1 A/HK/54/98 in MDCK cells assessed as inhibition of virus-induced cytopathic effect after 48 hrs by crystal violet staining. It is filed as functional, organism-based. A digest of the protocol:
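H1N1 A/HK/54/98 infected MDCK cells at moi 2, with compound over a range of concentrations; supernatant taken at 48 h. Serial 2-fold dilutions were adsorbed 1 h onto MDCK cells (2 × 10^4/well), then incubated 4 days in MEM with 1 µg/mL TPCK-trypsin. CPE was read by formaldehyde fixation and crystal violet staining; TCID50 by Reed-Muench. Three independent experiments.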
(In general: Cytopathic effects are the visible damage that an infection or toxin causes in cultured cells.)

In data set [7] the target is Neuraminidase (Influenza A virus) (UniProt B4URF0). Put plainly: Inhibition of influenza A virus H1N1 neuraminidase catalytic activity at 100 uM. Put shortly: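 Chemiluminescent NA-Star kit using H1N1 virus (TCID50 2 × 10^7/mL, diluted 5-fold) as enzyme source. Virus was preincubated with compound, in triplicate, 20 min at 37 °C. 1:1000-diluted substrate was then added for 30 min at room temperature, followed by accelerator and an immediate luminescence read.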

Data set [8] relates to Influenza A virus. Put plainly: Antiviral activity against Influenza A virus (A/Viet Nam/1203/2004(H5N1)) in MDCK cells assessed as inhibition of virus-induced cytopathic effect after 48 hrs by crystal violet staining. It is filed as functional, organism-based.

Activity calls are given as the source filed them. No cut-off for these calls is given here. Residues, ends and D or L forms follow the SMILES beside them. *: point of attachment. Cbz = O=C(OCc1ccccc1)*

In the case of `Nc1nc(=O)c2cc(CSc3ccc(C(=O)NC(CCC(=O)O)C(=O)O)cc3)ccc2[nH]1` (centres undefined), the result in the data set on Influenza A virus [1] and with Influenza A virus [2] was inactive.

Take `CCOC(=O)CNC(=O)CCC(NS(=O)(=O)c1ccc(C)cc1)C(=O)O` (centres undefined): the outcome in the data set with Influenza A virus [1] and with Influenza A virus [2] was inactive. The Activity in data set [3] amounted to 0.8 µM.

Turning to `C[C@H](NC(=O)OCc1ccccc1)C(=O)N[C@@H](Cc1c[nH]c2ccccc12)C(=O)O` (Cbz-Ala-Trp-OH), the outcome in the data set with Influenza A virus [1] and with Influenza A virus [2] was inactive. The compound further yielded an Activity in [3] of 0.9 µM.

As to `CNC(=N)Nc1ccc(C(=O)O)cc1.O=S(=O)(O)O`, the result with Influenza A virus [1] and in the data set with Influenza A virus [2] was inactive. Moreover, in data set [3], the Activity amounted to 0.7 µM.

With `CC[C@H](C)[C@H](NC(=O)[C@H](C)NC(=O)OCc1ccccc1)C(=O)O` (Cbz-Ala-Ile-OH), the outcome with Influenza A virus [1] and in the data set with Influenza A virus [2] was inactive. Also, in [3], the Activity was found to be 1 µM.

Turning to `Nc1nc(O)c2cc(CSc3ccc(C(=O)NC(CCC(=O)O)C(=O)O)cc3)ccc2n1` (centres undefined), the Activity (in data set [3]; in the data set with MDCK) was 1.1 µM each time.

For `O=C(O)C(Cc1ccc(O)cc1)c1ccc(C(Cc2ccc(O)cc2)C(=O)O)cc1` (centres undefined), the result with Influenza A virus [1] and in the data set with Influenza A virus [2] was inactive. For the same compound, the Activity in [3] amounted to 0.1 µM.

On to `C/C(=C\C(=O)N1c2ccccc2CC1c1c[nH]c2ccccc12)C(=O)O` (centres undefined), for which the outcome in the data set with Influenza A virus [1] and in the data set with Influenza A virus [2] was inactive. Further, the Activity in data set [3] amounted to 1 µM; in the data set on MDCK, 1.2 µM.

Regarding `O=C(O[C@H](C(=O)O)[C@H](OC(=O)c1ccccc1)C(=O)O)c1ccccc1`, the outcome in the data set with Influenza A virus [1] and in the data set with Influenza A virus [2] was inactive. Further, the values for the Activity (in data set [3]; with MDCK) were 1.1 µM and 0.7 µM, respectively.

Consider `O=C(O)CCC(=O)CCC(=O)c1ccc2ccccc2c1`, for which the result in the data set with Influenza A virus [1] and with Influenza A virus [2] was inactive. The Activity in data set [3] stood at 1.1 µM; with MDCK, 1 µM.

Turning to `CCOC(=O)C1=C[C@@H](OC(CC)CC)[C@H](NC(C)=O)[C@@H](N)C1`, the outcome in the data set with Influenza A virus [1], in the data set with Influenza A virus [4], in the data set with Influenza A virus [5] and with Influenza A virus [2] was Active.

For the compound `O=C(O)c1ccccc1C(=O)Nc1cc2c(cc1Br)-c1ccccc1C2=O`, the result in the data set on Influenza A virus [1] and with Influenza A virus [2] was inactive. The Activity came out at 10 µM in [3] and 1.1 µM with MDCK.

Regarding `Cc1ccccc1OC(=O)Nc1ccc(C(=O)O)c(O)c1`, the result in the data set with Influenza A virus [1] and in the data set with Influenza A virus [2] was inactive. The figures for the Activity (in data set [3]; in the data set with MDCK) were 0.9 µM and 1.7 µM, respectively.

For the compound `O=C(Nc1ccn(C2CCC(COC(c3ccccc3)(c3ccccc3)c3ccccc3)O2)c(=O)n1)c1ccccc1` (centres undefined), the result in the data set on Influenza A virus [1] and with Influenza A virus [2] was inactive. In [3], this compound displayed an Activity of 0.8 µM.

Take `Cc1nc(N)nc(O)c1CCCNc1ccc(/C=C/C(=O)CCl)cc1`: the outcome (in the data set with Influenza A virus [1]; in the data set on Influenza A virus [4]; in data set [7]; in the data set with Influenza A virus [5]; with Influenza A virus [2]) was Active. The Activity entry with Mus musculus was “Non-toxic”; in data set [3] it was 1.1 µM; in the data set with Influenza A virus [6], “Dose-dependent effect”; in the data set with Influenza A virus [8], “Dose-dependent effect”; with MDCK, 2.2 µM.

In the case of `O=C(O)CCCCCNC(=O)OCc1ccccc1`, the result in the data set on Influenza A virus [1] and with Influenza A virus [2] was inactive. For the same compound, the values for the Activity (in [3]; with MDCK) were 0.9 µM and 1.5 µM, respectively.

Turning to `Cc1cccc(OC(=O)Nc2ccc(C(=O)O)c(O)c2)c1`, the outcome in the data set on Influenza A virus [1] and in the data set on Influenza A virus [2] was inactive. The Activity was found to be 1 µM in data set [3] and 2.3 µM in the data set with MDCK.

For the compound `CCOC(=O)C(O)C(=O)OCc1ccc2ccccc2n1` (centres undefined), the outcome with Influenza A virus [1] and with Influenza A virus [2] was inactive. Besides, the Activity was found to be 1 µM in data set [3] and 1.4 µM in the data set with MDCK.

On to `Nc1nc(=O)c2cc(NCc3ccc(C(=O)NC(CCC(=O)O)C(=O)O)cc3)ccc2[nH]1` (centres undefined), for which the outcome with Influenza A virus [1] and in the data set on Influenza A virus [2] was inactive. The results for the Activity (in data set [3]; in the data set on MDCK) were 0.9 µM and 1.2 µM, respectively.

Turning to `Cc1nc(Nc2ccccc2)sc1C(=O)CC(=O)C(=O)NC1C2CC3CC(C2)CC1C3` (centres undefined), the outcome with Influenza A virus [1] and in the data set on Influenza A virus [2] was inactive. Also, the Activity turned out to be 1.1 µM in [3] and 1.5 µM in the data set with MDCK.

On to `O=C(O)CCC(=O)NCC1CCCC(CNC(=O)CCC(=O)O)C1` (centres undefined), for which the outcome in the data set with Influenza A virus [1] and with Influenza A virus [2] was inactive. Besides, the Activity worked out at 0.9 µM in data set [3] and 1.3 µM in the data set with MDCK.

`O=C(/C=C/c1ccc(O)c(O)c1)NCC(=O)NC(Cc1ccccc1)C(=O)O` (centres undefined): the result with Influenza A virus [1] and in the data set on Influenza A virus [2] was inactive. For the same compound, the Activity came out at 1.1 µM in data set [3] and 2.2 µM in the data set with MDCK.
